Seven compounds from ChEMBL document CHEMBL3244354, “Syntheses and biological activities of 7 beta-methyl steroids” (J Med Chem, 1979) can be followed below.

For data set [1], the system named is Rattus norvegicus. The data set is described as follows: Effect on uterine weight in rat 13762 cells allografted Fischer 344 rat at 100 mg/kg, ip qd for 20 days relative to control. It counts as functional. Particulars: route intraperitoneal. A digest of the protocol: (§1)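 Female Fischer 344 rats, about 40 days old, received subcutaneous right-side grafts of 13762 mammary adenocarcinoma on day 0. From day 1 they got test compound in sesame oil ip daily for 20 days at 10 or 100 (mg/kg)/day. Vehicle controls got 0.5 mL/day. Endpoints were survivors/treated and FBW (minus tumor)/IBW. Tumor weight, final tumor size (length + width/2), and organ weights per 100 g were reported as % control.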

In data set [2] the test system is Rattus norvegicus. The data set is described as follows: Effect on pituitary weight in rat 13762 cells allografted Fischer 344 rat at 100 mg/kg, ip qd for 20 days relative to control. It counts as functional, Pituitary gland cell. Particulars: route intraperitoneal. The gist of the method:
as §1

The subject of data set [3] is 13762. Briefly: Antitumor activity against rat 13762 cells allografted in Fischer 344 rat assessed as host survival at 100 mg/kg, ip qd for 20 days. Details: dose 100 mg/kg. It counts as functional, organism-based. A digest of the protocol:
as §1

The test system of data set [4] is Rattus norvegicus. Briefly: Toxicity in rat 13762 cells allografted in Fischer 344 rat assessed as ratio of final body weight to initial body weight at 100 mg/kg, ip qd for 20 days. The class given is organism-based. Details: dose 100 mg/kg, route intraperitoneal. Particulars: in vivo, 480 h. A digest of the protocol: as §1
The subject of data set [5] is Rattus norvegicus. The data set is described as follows: Effect on thymus weight in rat 13762 cells allografted Fischer 344 rat at 100 mg/kg, ip qd for 20 days relative to control. The class given is functional. Particulars: route intraperitoneal. The gist of the method:
as §1

The test system of data set [6] is Rattus norvegicus. The data set is described as follows: Effect on spleen weight in rat 13762 cells allografted Fischer 344 rat at 100 mg/kg, ip qd for 20 days relative to control. It counts as functional. Particulars: route intraperitoneal. The gist of the method:
as §1

The subject of data set [7] is Rattus norvegicus. The data set is described as follows: Effect on ovarian weight in rat 13762 cells allografted Fischer 344 rat at 100 mg/kg, ip qd for 20 days relative to control. The class given is functional. Particulars: route intraperitoneal. The gist of the method: as §1
Data set [8] has as its system 13762. Briefly: Antitumor activity against rat 13762 cells allografted in Fischer 344 rat assessed as tumor weight at 100 mg/kg, ip qd for 20 days relative to control. The class given is functional. Particulars: route intraperitoneal. A digest of the protocol: as §1
Data set [9] deals with Rattus norvegicus. Briefly: Effect on adrenal weight in rat 13762 cells allografted Fischer 344 rat at 100 mg/kg, ip qd for 20 days relative to control. The class given is functional. Particulars: route intraperitoneal. The gist of the method: as §1
The test system of data set [10] is Rattus norvegicus. Briefly: Androgenic activity in castrate rat assessed as change in body weight at 3 mg, sc qd for 7 days by autopsy analysis (reference value: 88 gram). It counts as functional.
The test system of data set [11] is Rattus norvegicus. The data set is described as follows: Androgenic activity in castrate rat assessed as seminal vesicle weight at 3 mg, sc qd for 7 days by autopsy analysis (reference value: 13.6 +/- 0.19 mg). The class given is functional.
The subject of data set [12] is Rattus norvegicus. The data set is described as follows: Androgenic activity in castrate rat assessed as ventrol prostate weight at 3 mg, sc qd for 7 days by autopsy analysis (reference value: 17.5 +/- 0.41 mg). It counts as functional, Prostate gland.
Data set [13] deals with Rattus norvegicus. The data set is described as follows: Myotrophic activity in castrate rat assessed as levator ani weight at 3 mg, sc qd for 7 days by autopsy analysis (reference value: 23.6 +/- 1.08 mg). The class given is functional.
In data set [14] the test system is Rattus norvegicus. The data set is described as follows: Effect on uterine weight in rat 13762 cells allografted Fischer 344 rat at 10 mg/kg, ip qd for 20 days relative to control. The class given is functional. Particulars: route intraperitoneal. A digest of the protocol: as §1
For data set [15], the system named is 13762. Briefly: Antitumor activity against rat 13762 cells allografted in Fischer 344 rat assessed as host survival at 10 mg/kg, ip qd for 20 days. It counts as functional, organism-based. Details: dose 10 mg/kg. A digest of the protocol: as §1
Data set [16] concerns 13762. Briefly: Antitumor activity against rat 13762 cells allografted in Fischer 344 rat assessed as tumor weight at 10 mg/kg, ip qd for 20 days relative to control. It counts as functional. Particulars: route intraperitoneal. The gist of the method:
as §1

In data set [17] the test system is Rattus norvegicus. The data set is described as follows: Effect on spleen weight in rat 13762 cells allografted Fischer 344 rat at 10 mg/kg, ip qd for 20 days relative to control. Particulars: route intraperitoneal. The class given is functional. A digest of the protocol: as §1
Data set [18] has as its system Rattus norvegicus. Briefly: Effect on thymus weight in rat 13762 cells allografted Fischer 344 rat at 10 mg/kg, ip qd for 20 days relative to control. The class given is functional. Particulars: route intraperitoneal. A digest of the protocol:
as §1

Data set [19] has as its system 13762. Briefly: Antitumor activity against rat 13762 cells allografted in Fischer 344 rat assessed as final tumor size at 10 mg/kg, ip qd for 20 days relative to control. It counts as functional. Particulars: route intraperitoneal. A digest of the protocol:
as §1

In data set [20] the test system is Rattus norvegicus. Briefly: Effect on ovarian weight in rat 13762 cells allografted Fischer 344 rat at 10 mg/kg, ip qd for 20 days relative to control. It counts as functional. Particulars: route intraperitoneal. A digest of the protocol: as §1
For data set [21], the system named is Rattus norvegicus. Briefly: Effect on adrenal weight in rat 13762 cells allografted Fischer 344 rat at 10 mg/kg, ip qd for 20 days relative to control. It counts as functional. Particulars: route intraperitoneal. The gist of the method:
as §1

For data set [22], the system named is Rattus norvegicus. The data set is described as follows: Toxicity in rat 13762 cells allografted in Fischer 344 rat assessed as ratio of final body weight to initial body weight at 10 mg/kg, ip qd for 20 days. Details: dose 10 mg/kg, route intraperitoneal. Particulars: in vivo, 480 h. It counts as organism-based. A digest of the protocol: as §1

Each structure is given as a SMILES string. Calls of active or inactive are those of the source. The calls are words filed in the database; no cut-off is given here.

On to `CC(=O)O[C@H]1CC[C@H]2[C@@H]3CCC4=CC(=O)CC[C@]4(C)[C@H]3CC[C@]12C`, for which the Activity was 179% in the data set with Rattus norvegicus [1]; 71% in the data set with Rattus norvegicus [2]; 31% in the data set with Rattus norvegicus [5]; 100% in the data set on Rattus norvegicus [6]; 65% with Rattus norvegicus [7]; 123% with 13762 [8]. The compound also yielded an Activity in the data set with Rattus norvegicus [9] of 88%. Also, in the data set with 13762 [3], the outcome was Active. The Ratio in the data set on Rattus norvegicus [4] worked out at 1.68.
As for `C[C@H]1CC2=CC(=O)CC[C@]2(C)[C@H]2CC[C@@]3(C)[C@@H](CC[C@]3(C)O)[C@H]12` [CALUSTERONE], the Activity in the data set with Rattus norvegicus [1] is recorded as 148%; with Rattus norvegicus [2] it was 80%; with Rattus norvegicus [5], 57%; in the data set with Rattus norvegicus [6], 115%; in the data set on Rattus norvegicus [7] it was 60%; with 13762 [8] it was 123%. Besides, the Activity in the data set with Rattus norvegicus [9] came out at 73%. The result in the data set with 13762 [3] was Active. The Ratio in the data set with Rattus norvegicus [4] stood at 1.64.
In the case of `CC(=O)O[C@H]1CC[C@H]2[C@@H]3CC[C@H]4CSC[C@]4(C)[C@H]3CC[C@]12C`, the Activity with Rattus norvegicus [10] came out at 95 g; in the data set with Rattus norvegicus [11] it was 48.6 mg; in the data set on Rattus norvegicus [12], 61.9 mg; in the data set with Rattus norvegicus [13], 65.2 mg.
In the case of `C[C@H]1CC2=CC(=O)CC[C@]2(C)[C@H]2CC[C@]3(C)[C@@H](O)CC[C@H]3[C@H]12`, the Activity in the data set with Rattus norvegicus [1] is on record as 202%; with Rattus norvegicus [2], 73%; in the data set on Rattus norvegicus [5], 47%; with Rattus norvegicus [6] it was 108%; in the data set with Rattus norvegicus [7] it was 72%; with 13762 [8] it was 103%. For the same compound, the Activity in the data set on Rattus norvegicus [9] is recorded as 70%. Besides, the result in the data set with 13762 [3] was Active. Besides, in the data set on Rattus norvegicus [4], the Ratio amounted to 1.58.
On to `CC(=O)O[C@H]1CC[C@H]2[C@@H]3[C@@H](C)C[C@H]4CSC[C@]4(C)[C@H]3CC[C@]12C`, for which the Activity in the data set with Rattus norvegicus [14] was 124%; with Rattus norvegicus [1], 128%; with 13762 [16] it was 85%; with Rattus norvegicus [2] it was 90%; in the data set on Rattus norvegicus [17], 81%; in the data set with Rattus norvegicus [18], 125%. Moreover, the Activity in the data set with Rattus norvegicus [10] is on record as 90 g; in the data set on Rattus norvegicus [11], 11.8 mg; with Rattus norvegicus [5], 79%; with 13762 [19] it was 85%; with Rattus norvegicus [6], 145%; with Rattus norvegicus [20], 105%. In addition, the Activity with Rattus norvegicus [12] is reported as 18.6 mg; with Rattus norvegicus [21] it was 101%; in the data set on Rattus norvegicus [13], 25.7 mg; in the data set with Rattus norvegicus [7], 87%; with 13762 [8], 133%; in the data set with Rattus norvegicus [9] it was 87%. Also, the outcome in the data set with 13762 [15] and in the data set with 13762 [3] was Active. Further, the Ratio in the data set with Rattus norvegicus [4] turned out to be 1.55; in the data set on Rattus norvegicus [22] it was 1.5.
`CCC(=O)O[C@H]1CC[C@H]2[C@@H]3CCC4=CC(=O)CC[C@]4(C)[C@H]3CC[C@]12C` [TESTOSTERONE PROPIONATE]: the Activity in the data set with Rattus norvegicus [10] is reported as 98 g; with Rattus norvegicus [11], 65.9 mg; with Rattus norvegicus [12], 126 mg; in the data set with Rattus norvegicus [13] it was 68.2 mg.
Consider `CC(=O)O[C@H]1CC[C@H]2[C@@H]3[C@@H](C)C[C@H]4CC(=O)CC[C@]4(C)[C@H]3CC[C@]12C`, for which the Activity with Rattus norvegicus [14] stood at 143%; in the data set on Rattus norvegicus [1], 151%; in the data set with 13762 [16], 84%; in the data set on Rattus norvegicus [2], 56%; in the data set on Rattus norvegicus [17] it was 77%; in the data set with Rattus norvegicus [18], 71%. Besides, the Activity in the data set on Rattus norvegicus [10] is on record as 90 g; in the data set with Rattus norvegicus [11], 45.8 mg; in the data set on Rattus norvegicus [5] it was 48%; with 13762 [19], 90%; with Rattus norvegicus [6], 108%; in the data set on Rattus norvegicus [20] it was 77%. Moreover, the Activity with Rattus norvegicus [12] was 81.4 mg; with Rattus norvegicus [21], 68%; with Rattus norvegicus [13], 63.3 mg; in the data set on Rattus norvegicus [7] it was 62%; in the data set with 13762 [8], 132%; in the data set on Rattus norvegicus [9], 68%. Further, the result in the data set with 13762 [15] and in the data set on 13762 [3] was Active. Besides, the figures for the Ratio in the data set with Rattus norvegicus [4] and in the data set with Rattus norvegicus [22] were 1.81 and 1.58, respectively.
